# Screening results deposited in PubChem by several laboratories.
# Most compounds without a hit are left out; they make up all but 1.8% or so of the library.
# STAT3 inh: reduces IL-6 driven STAT3 reporter signal. U3A cells, IL-6 STAT3-luciferase reporter, luminescence; host cell line lacks STAT1. inhibition, % at 5.5 µM. 190,000 tested, 0.89% active. AID 862;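 active = inhibition above the mean inhibition across all screened compounds plus 3 SD, cut at about 44% in these data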;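 note: 0% = DMSO only wells and 100% = 100 µM nifuroxazide control wells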
# PPC-1+TRAIL kill: kills PPC-1 cancer cells in the presence of TRAIL | 220,000 tested, 0.41% active | cell killing (% activity), % at 4 µM or 5 µM | PPC-1 cells + TRAIL, ATPLite viability luminescence;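 active = cell killing above 50% in the first pass at 4 µM, then a duplicate retest at 5 µM averaging 50% or more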;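 note: plate controls were cells with TRAIL plus DMSO for no effect and medium-only wells lacking cells for full effect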
# C8 TRAIL sens: caspase-8 TRAIL sensitization. NB7+C8 cells + TRAIL, ATPlite viability luminescence. inhibition (viability loss, TRAIL sensitization), % at 10 µM. 360,000 tested, 1% active. AID 624354;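 active = compounds causing at least 50% loss of cell viability in the single-dose screen, relative to plate controls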
# STAT1 inh: inhibitors of IFN-gamma induced STAT1 signaling; NIH 3T3 STAT1-luciferase reporter, luminescence; inhibition, % at 5.5 µM; 200,000 tested, 0.35% active;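 active = inhibition above a set limit, the mean inhibition across all tested compounds plus 3 SD, cut at about 34% in these data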;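 note: 0% = IFN-gamma with DMSO and 100% = IFN-gamma with 300 µM nifuroxazide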
# STAT3 act-1: activators of IL-6 induced STAT3 signaling | U3A cells, IL-6 STAT3-luciferase reporter, luminescence; 100% = signal with IL-6 EC80 alone | 190,000 tested, 0.91% active | AID 871 | activation (% of control), % at 5.6 µM;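 active = activation above the screen-wide mean of compound activation plus 3 SD, cut at about 130% in these data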;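 note: 0% = background luminescence of wells with medium and substrate only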
#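 Material: human STAT1-deficient U3A cells with stable STAT3-luciferase reporter / Probe or stimulus: IL-6 stimulus at 33 ng/mL final / Schedule: 1 h compound pre-exposure, 6 h IL-6 stimulation, 37 °C / Technique: luminescence / Read-out basis: percent of IL-6-only median luminescence / Control set: IL-6-only high control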
# STAT3 act-2: confirmation of STAT3 signaling activators; shares compounds with STAT3 act-1; U3A STAT3-luciferase reporter, IL-6 potentiation, luminescence; U3A cells lack STAT1; 100 means same as IL-6 alone; potentiation (% of control), % at 5.7 µM; 1,200 tested, 64% active; AID 1267;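 active = percent activation of the STAT3 luciferase reporter above a set limit taken from the earlier primary screen, cut at about 130% in these data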;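 note: 0% = background signal of medium plus substrate and 100% = median of IL-6 with DMSO wells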
# NFkB act STAT3ct: NF-kappaB activation in STAT3 activator counter-screen; activation (% of control), % at 5.7 µM; human cells, NF-kappaB reporter activation; shares compounds with STAT3 act-1; 1,200 tested, 11% active; AID 1309; in the data active = activation above about 120%;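 note: reporter induced by TNF-alpha stimulation; 100% = median of stimulated DMSO wells and 0% = no signal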
# STAT1 act STAT3c: activates STAT1, counter-screen to STAT3 activators. shares compounds with STAT3 act-1. NIH 3T3 STAT1-luciferase reporter, IFN-gamma, luminescence. activation (% of control), % at 5.7 µM. 1,200 tested, 13% active. AID 1318;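 active = activation above the solvent-only control well mean plus 3 SD, set per screening run, cut at about 120% in these data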;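 note: 100% = IFN-gamma with DMSO median signal so 100% means no change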
# * = called active by the depositor; i = inactive; / = no result shown; + = active, no number.
SMILES,STAT3 inh,PPC-1+TRAIL kill,C8 TRAIL sens,STAT1 inh,STAT3 act-1,STAT3 act-2,NFkB act STAT3ct,STAT1 act STAT3c
CCCS(=O)(=O)NC(=O)C1(C)CCN(C(=O)c2ccco2)C1 (stereo not given),/,/,-6,/,/,/,/,/
COc1ccccc1C(=O)N=C1SC2CS(=O)(=O)CC2N1c1ccccc1 (stereo not given),/,/,-3,/,/,/,/,/
O=C(CN1CCOCC1)N/N=C/c1cc2ccccc2nc1Cl,12,14,-3,-1,96,/,/,/
O=C(O)c1sccc1SCc1ccc(Cl)cc1Cl,-39,-5,3,0,137*,116,103,91
C/C(O)=C(\N=Nc1cc(C)ccc1O)C(N)=O,-46,-1,1,5,143*,175*,129*,136*
Cc1cc(-c2nc3c4c5c(sc4[nH]c(=O)n3n2)CCC5)c(C)o1,-57,9,-11,2,151*,134*,97,94
CC(C)CCNC(=O)c1cccc(S(=O)(=O)N2CCc3ccccc32)c1,4,2,1,-1,99,/,/,/
C[C@@H](C(=O)N[C@@H](Cc1ccccc1)C(=O)O)n1nnc2ccccc2c1=O,/,-16,3,/,/,/,/,/
Cc1c(C#N)c2ccccc2n1CC(=O)O,-63,/,-1,6,159*,161*,102,108
CN(C)c1ncnc2c1ncn2[C@H]1CN(Cc2ccc(Cl)cc2)C[C@@H](CO)O1,/,/,-8,/,/,/,/,/
Cc1c(C)n(Cc2ccccc2)c2ncnc(Cl)c12,/,/,24,/,/,/,/,/
Cc1ccc2cccc(NC(=S)NC(=O)c3ccccc3)c2n1,-68,9,8,12,169*,170*,111,95
O=C(CSc1nc2ccccc2o1)N1CCOCC1,/,/,0,/,/,/,/,/
CCOC(=O)CNC(=O)CSc1ccc(-c2nc3ccccc3[nH]2)cn1,/,/,-7,/,/,/,/,/
Cc1cc(O)c(NC(=O)c2ccc(Br)o2)cc1C,-71,19,2,12,161*,151*,115,95
CCOC(=O)C1=NN(c2ccccc2)C(c2ccccc2)CC1=O (stereo not given),-44,4,-17,-5,138*,113,100,98
O=C(Oc1ccccc1O)c1cccc2ccccc12,-42,-16,9,-11,141*,132,102,103
O=C(O)c1ccc(NC2=C/C(=N/S(=O)(=O)c3ccccc3)c3ccccc3C2=O)cc1,-55,30,38,19,155*,131,99,101
COc1cc2c(cc1NC(=O)C(C)Sc1cccc[n+]1[O-])oc1ccccc12 (stereo not given),-43,40,1,-18,136*,139*,112,115
CN(C)c1cccc(CNC(=O)c2csc(COCCO)n2)c1,/,/,-9,/,/,/,/,/
Cc1ccc[n+](C(C)C(=O)Nc2ccc(C)c(C)c2)c1 (stereo not given),/,/,-12,/,/,/,/,/
Cc1oc(/N=C/c2ccccc2O)c(C#N)c1C,-49,28,1,-5,146*,157*,106,101
CN(C)S(=O)(=O)c1cccc(C(=O)N2CCc3ccccc32)c1,-53,17,2,4,148*,126,108,108
CC(C)(C)C(=O)Cn1ncc(Cl)c(Cl)c1=O,13,13,8,13,98,/,/,/
COc1ccc(C2C(C(=O)c3cccs3)=C(O)C(=O)N2c2nncs2)cc1 (stereo not given),-51,10,3,-1,150*,129,103,99
SMILES,STAT3 inh,PPC-1+TRAIL kill,C8 TRAIL sens,STAT1 inh,STAT3 act-1,STAT3 act-2,NFkB act STAT3ct,STAT1 act STAT3c
O=C(Nc1nccs1)C1Cc2ccccc2CN1S(=O)(=O)c1ccc(F)cc1 (stereo not given),-44,10,27,-25,138*,128,126*,148*
Cc1ccc(C)c(NC(=O)CCC(=O)NN=C2CCCC2)c1,/,/,16,/,/,/,/,/
Cc1nnsc1C(=O)N1CCN(c2cc(C(F)(F)F)ccn2)CC1,/,-6,8,/,/,/,/,/
COc1ccc(OC)c(S(=O)(=O)NCc2ccccn2)c1,/,/,-17,/,/,/,/,/
O=C/C(=C\Nc1ccc(C(=O)N2CCOCC2)cc1)c1nc2ccccc2o1,-61,20,20,1,161*,153*,101,105
Cc1ccc(S(=O)(=O)N2CCC(C(=O)NCC(C)(C)N3CCOCC3)CC2)c(C)c1,/,/,6,/,/,/,/,/
COc1ccc(C2CC3(CC(C)(C)NC(=S)N3)Oc3cc(O)cc(C)c32)cc1OC (stereo not given),i,18,-6,-4,+,693*,118,121*
CCOC(=O)C1=NN(C(=O)Cc2ccccc2)C(O)(C(C)(C)C)C1 (stereo not given),-4,/,2,1,108,/,/,/
Cc1cccc(NS(=O)(=O)c2cc(C(=O)OCC(=O)Nc3cc(C)on3)ccc2C)c1,-47,-10,8,-2,147*,132,91,99
Cc1cccc(NC(=O)C2=C(O)c3ccccc3N(C)S2(=O)=O)c1,-60,-3,-7,1,155*,95,109,99
COc1ccc(NC(=S)Nc2ccc(S(N)(=O)=O)cc2)c(OC)c1,-38,8,-7,-3,136*,128,97,94
N#Cc1sc2nc(-c3ccccc3)cc(C(F)(F)F)c2c1N,-36,/,1,5,148*,155*,104,112
CC1CCC(NC(=O)CSc2nncn2C)CC1 (stereo not given),/,/,13,/,/,/,/,/
CCOC(=O)C1=C(c2ccccc2)c2ccc(OC)cc2N(S(=O)(=O)C(F)(F)F)C1C(=O)OCC (stereo not given),/,/,4,/,/,/,/,/
Cn1nc(-c2ccc(Cl)cc2)c2cc(C(=O)N3CCN(C(=O)c4ccco4)CC3)sc21,-56,34,11,12,150*,129,99,89
O=C(CNC(=O)c1ccccc1F)NCCc1ccccc1F,/,/,-8,/,/,/,/,/
CC1=NN(c2ccccc2)C(=O)C1N=Nc1ccc(C)cc1 (stereo not given),-25,-4,/,-13,136*,121,106,108
